Screens from PubChem BioAssay.
TDP2 absorb: TDP2 (human) inhibition, absorbance primary screen. recombinant TDP2, T5PNP hydrolysis, p-nitrophenol absorbance 415 nm. AID 720702. actives 0.34% (n = 370,000). O95551. inhibition, % at 12.8 µM;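 active = inhibition above the mean of all tested compounds plus 3 SD, set per campaign, cut at about 25% in these data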;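 also: 0% = DMSO with enzyme and 100% = buffer with substrate but no TDP2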
Target sequence (O95551 whole entry, looked up): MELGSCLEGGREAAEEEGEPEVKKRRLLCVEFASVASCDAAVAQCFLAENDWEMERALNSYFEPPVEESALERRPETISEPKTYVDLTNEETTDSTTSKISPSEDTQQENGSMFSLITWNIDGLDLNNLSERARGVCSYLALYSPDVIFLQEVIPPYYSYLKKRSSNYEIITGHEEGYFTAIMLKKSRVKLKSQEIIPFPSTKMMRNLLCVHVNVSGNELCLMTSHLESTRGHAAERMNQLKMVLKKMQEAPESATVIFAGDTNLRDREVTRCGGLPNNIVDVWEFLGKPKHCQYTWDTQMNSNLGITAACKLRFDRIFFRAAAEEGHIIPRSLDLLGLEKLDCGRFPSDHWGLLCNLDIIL
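System: recombinant human TDP2 / Amount: 120 nM TDP2 per well / Also added: 5 mM T5PNP chromogenic substrate / Doses: 12.8 µM single point, 1% DMSO / Incubation: 2 h at 37 °C / Detection: p-Nitrophenol epi absorbance / Evaluation: % inhibition relative to enzyme-containing and enzyme-free wells / Repeats: singlicate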
CTSL1 counter: blocks F. hepatica cathepsin L1 in PFM18AAP counter-screen; recombinant F. hepatica cathepsin L1, Z-Leu-Arg-MCA fluorescence; inhibition, % at 5.96 µM; actives 0.49% (n = 300,000); AID 1906;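 active = inhibition above the mean of all tested compounds plus 3 SD, set per screening campaign, cut at about 17% in these data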;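 also: 0% = plate median of test compound wells and 100% = 1 µM Z-Phe-Ala-diazomethylketone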
PRMT1 FP inh: inhibitors of human PRMT1 | actives 1.3% (n = 370,000) | Q99873 | AID 652257 | inhibition, % at 2.79 µM | recombinant PRMT1, activity-based probe fluorescence polarization;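 active = inhibition above about 21% made by adding two undisclosed values, limit read from the data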
GSTO1 counter: blocks human GSTO1 in RBBP9 counter-screen. P78417. recombinant GSTO1, activity-based probe fluorescence polarization. inhibition, % at 5.96 µM. actives 1.1% (n = 300,000). AID 1974;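 active = inhibition above the campaign mean inhibition plus 3 SD, cut at about 35% in these data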;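 also: 0% = GSTO1-1 with DMSO and 100% = wells lacking GSTO1-1 enzyme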
PAD4 FP inh: PAD4 (human) enzyme inhibition. actives 0.41% (n = 330,000). inhibition, % at 6.36 µM. recombinant PAD4, RCA probe fluorescence polarization. AID 485272. Q9UM07;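 active = percent inhibition above a cutoff equal to the mean of all tested compounds plus 3 SD, cut at about 15% in these data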;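 also: 0% = PAD4 with RCA probe and DMSO and 100% = probe without PAD4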
GSTO1 inh conf: confirmation of human GSTO1 inhibitors; recombinant GSTO1, probe fluorescence polarization; actives 54% (n = 2,400); shares compounds with GSTO1 counter; AID 2176; inhibition, % at 5.96 µM;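 active = inhibition above the primary screen's cutoff, its mean inhibition plus 3 SD, cut at about 35% in these data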;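 also: loss of polarization as inhibitors block binding of rhodamine sulfonate ester activity probe; 0% = GSTO1 with DMSO and 100% = wells lacking GSTO1 enzyme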
GSTO1 ABPP inh: GSTO1 (human) inhibition by gel ABPP; actives 30% (n = 130); inhibition, % at 1 µM; recombinant GSTO1, gel ABPP SE-Rh probe fluorescence; shares compounds with GSTO1 counter; AID 463110;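 active = inhibition of the enzyme GSTO1 above about 75%, limit read from the data; inactive = inhibition below that limit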
PAD4 FP conf: PAD4 (human) inhibition, confirmed. shares compounds with PAD4 FP inh. recombinant PAD4, RCA probe fluorescence polarization. inhibition, % at 6.36 µM. actives 28% (n = 1,200). AID 488796;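 active = mean inhibition across replicates above the hit cutoff set by the earlier primary screen, cut at about 15% in these data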;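 also: inhibitors block active-site labeling by the probe so polarization falls; 0% = PAD4 with probe and DMSO and 100% = probe without PAD4 enzyme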
Starred values were filed as active, the others as inactive; . = no result shown. Shown are actives, neighbours in structure and some others; about 2.5% of the full set was active somewhere.

SMILES | TDP2 absorb | CTSL1 counter | PRMT1 FP inh | GSTO1 counter | PAD4 FP inh | GSTO1 inh conf | others
CC(C)OC(=O)c1c(N)n(Cc2ccco2)c2nc3ccccc3nc12 | 10 | 2 | 7 | 5 | -14 | .
CCc1cc(=O)[nH]c(SCCCF)n1 | -1 | 1 | -1 | 3 | -1 | .
CC(C)(C)C(=O)O[C@H]1CC[C@@]2(C)C(=CC(=O)C3C2CC[C@]2(C)C(=O)[C@@H](F)CC32)C1 (some centres undefined) | 0 | . | 2 | . | 0 | .
C=C(C)Cn1c(=O)n(CC2CS2)c2ccccc21 (centres undefined) | -1 | -1 | -2 | 50* | -1 | 46*
c1ccc(-c2[nH]c[n+](CC3CO3)c2-c2ccccc2)cc1 (centres undefined) | . | 1 | . | 76* | 3 | 81* | GSTO1 ABPP inh=24
O=[N+]([O-])c1cc(O)c(O)c([N+](=O)[O-])c1 | -1 | 9 | 32* | 39* | 7 | 31
c1ccc(OCC2CO2)cc1 (centres undefined) | 0 | . | -2 | . | -3 | .
CCn1nc(-c2ccccc2)nc2c(=O)n(C)c(=O)nc1-2 | . | 114* | . | 90* | 68* | 92* | PAD4 FP conf=-4
Oc1ccc2c3c1O[C@H]1c4[nH]c5ccccc5c4C[C@@]4(O)C(C2)N(CC2CC2)CC[C@]314 | . | 3 | . | 40* | -3 | 3
CN(C)C(=O)Oc1noc2cc(Cl)ccc12 | 4 | 43* | 1 | 4 | -2 | .
c1cncc(C2CCCCN2)c1 (centres undefined) | -4 | -1 | 4 | 3 | -4 | .
Cc1nc2c(=O)n(C)c(=O)nc-2n(C)n1 | 86* | 112* | -2 | 98* | 77* | 96* | PAD4 FP conf=69*
O=C1NC(=S)N(C2CC2)C(=O)/C1=C/c1ccc2c(c1)CCN2CCCCl | 1 | 1 | 35* | 56* | -6 | 63*
CC1Oc2cc3c(-c4c(O)cc(O)c5c(O)c6c(cc45)OC(C)C(C)C6=O)c(O)cc(O)c3c(O)c2C(=O)C1C (centres undefined) | . | 1 | . | 73* | -7 | 60*
CC(C)(C)c1ccc(O)c(N=Cc2c(O)ccc3ccccc23)c1 | -6 | 1 | 31* | 69* | -6 | 8
c1cncc(C2Nc3cccc4cccc(c34)N2)c1 | 1 | 1 | 12 | 64* | -7 | .
CN1C(=O)C(=Cc2ccccc2OCc2ccc(Cl)cc2)C(=O)N(C)C1=O | -5 | 1 | 4 | 11 | 5 | .
O=C(c1ccc(N2CC3CC(C2)c2cccc(=O)n2C3)c([N+](=O)[O-])c1)N1CCCC1 (centres undefined) | 4 | 0 | 4 | 2 | -3 | .
O=C(COC(=O)Cc1ccccc1)NCCNC(=O)COC(=O)Cc1ccccc1 | 8 | 0 | -2 | 5 | -3 | .
O=C1CN(C(=O)COC(=O)Cc2ccccc2)c2ccccc2N1 | 7 | -29 | -4 | 35* | -3 | .
OCCNc1c2c(nc3ccccc13)CCCC2 | 0 | -1 | 0 | 3 | -4 | .
O=S1(=O)NCC2(CC2)CN1Cc1ccccc1 | 2 | . | -2 | . | . | .
Nc1c(C(=O)NC2CCCC2)c2nc3ccccc3nc2n1CC1CCCO1 (centres undefined) | 6 | 4 | -1 | 66* | 19* | .
O=C(CN1CCCC1=O)N1CCOCC1 | -1 | 6 | -1 | 56* | 0 | 12
Cn1cc(NC(=O)CCl)cn1 | 9 | 0 | -1 | 80* | -2 | 89*
O=P1(NCCCl)OCCC(OO)N1CCCl (centres undefined) | -12 | . | 0 | . | . | .
O=C(c1ccco1)N1Cc2ccccc2-n2nncc2C1 | -5 | . | 1 | . | . | .
CC1CCN(C(=O)CCl)CC1 | 5 | 6 | -2 | 93* | 1 | 95* | GSTO1 ABPP inh=83*
CC(C)C[C@H]1C(=O)N2CCC[C@H]2[C@]2(O)O[C@](NC(=O)[C@@H]3C=C4c5cccc6[nH]cc(c56)C[C@H]4N(C)C3)(C(C)C)C(=O)N12 | . | 34* | . | 51* | 7 | 6
CCCC1(CC(C)CC)C(=O)NC(=O)NC1=O (centres undefined) | 4 | . | -9 | . | . | .
